Screening results from PubChem.
DDE Tn7 FP inh: disrupts Tn7 cyclic peptide binding to fibrin D-Dimer-E complex; inhibition, % at 8.3 µM; P02675; actives 0.13% (n = 370,000); AID 720508; FP displacement of FITC-Tn7 peptide from fibrin DD(E); 0% = median of compound wells per plate;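 active means inhibition above the mean of compounds falling within the control limits plus 3 SD of them, cut at about 14% in these data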
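assay system = human clot-derived fibrin DD(E) complex | quantity = Fibrin-DD(E) at 2 µM final | timing = 10 min preincubation, 3 h with tracer, room temperature | signal = fluorescence polarization | measure = percent inhibition | benchmarks = high control wells with 10 µM unlabelled Aha-Tn7 peptide (full inhibition) | replicates = singlicate testing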
Tn6 DDE FP: inhibitors of Tn6 peptide binding to human fibrin DD(E); P02675; Fibrin DD(E) TRITC-Tn6 fluorescence polarization displacement; inhibition, % at 8.3 µM; actives 0.21% (n = 370,000); AID 720509;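 active means inhibition above a per-campaign cutoff: mean of compounds within control limits plus 3 SD, cut at about 15% in these data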
SIAE inh: inhibitors of human sialic acid acetylesterase SIAE; inhibition, % at 9.66 µM; Q9HAT2; AID 1053197; actives 0.69% (n = 370,000); SIAE FP-Rh probe binding, fluorescence polarization;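 active means inhibition above a cutoff: mean of compounds within the control limits plus 3 SD of those, cut at about 17% in these data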
TCR CD3 inh: inhibitors of human TCR-CD3 interaction. TAMRA-labeled TCR probe fluorescence, biochemical. inhibition, % at 9.4 µM. actives 0.37% (n = 360,000). AID 651800;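 further: recombinant mutant TCR 2C K166C tagged with TAMRA read by polarization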
HTRA1 inhibitor: inhibitors of human serine peptidase HTRA1 | Q92743 | recombinant HTRA1, FP-rhodamine activity-based probe, fluorescence polarization | inhibition, % at 5.96 µM | actives 0.5% (n = 340,000) | AID 504803; in the data active means inhibition above about 36%
ABHD4 inh: inhibits mouse alpha/beta hydrolase domain 4; inhibition, % at 8.92 µM; Q8VD66; purified mABHD4, FP-Rh probe fluorescence polarization; actives 0.54% (n = 370,000); AID 720543;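 active means inhibition exceeding the mean over every tested compound plus 3 SD, cut at about 30% in these data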
Target sequence (Q8VD66 whole entry, looked up, the tested form may be a part): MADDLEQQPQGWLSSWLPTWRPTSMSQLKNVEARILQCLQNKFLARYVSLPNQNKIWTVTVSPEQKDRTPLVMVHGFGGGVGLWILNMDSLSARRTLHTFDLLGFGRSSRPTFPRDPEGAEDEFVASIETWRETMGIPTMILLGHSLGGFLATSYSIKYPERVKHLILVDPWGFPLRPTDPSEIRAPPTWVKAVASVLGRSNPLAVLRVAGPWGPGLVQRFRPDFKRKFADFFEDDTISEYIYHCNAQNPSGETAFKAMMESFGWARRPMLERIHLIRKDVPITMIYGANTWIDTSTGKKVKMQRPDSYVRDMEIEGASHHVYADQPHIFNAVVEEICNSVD
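system = mouse ABHD4 enzyme, wild type | medium = HEPES pH 7.0, NaCl, Pluronic buffer | also added = FP-Rh probe | incubation = Enzyme–compound pre-incubation 45 min, then probe 60 min, both 25 °C | technique = fluorescence polarization, excitation 525 nm, emission 598 nm, BODIPY TMR filters | controls = S159A mutant high control, sample median low control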
HTRA1 conf: HTRA1 (human) inhibition, confirmation; shares compounds with HTRA1 inhibitor; recombinant HTRA1, FP-rhodamine activity-based probe, fluorescence polarization; inhibition, % at 5.96 µM; actives 66% (n = 1,600); AID 540248;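 active means mean inhibition over three repeats above a set limit taken from the earlier primary screen, cut at about 37% in these data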;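 further: inhibitors block probe binding so polarization drops and inhibition rises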
BSA probe FL: BSA probe counter-screen for TCR-CD3 inhibitors | inhibition, % at 9.4 µM | actives 10% (n = 1,200) | shares compounds with TCR CD3 inh | TAMRA-labeled BSA probe fluorescence counterscreen; in the data active means inhibition above about 23%
TCR-CD3 conf: TCR-CD3 interaction inhibition, confirmation; actives 48% (n = 1,200); TAMRA-labeled TCR probe fluorescence binding assay; inhibition, % at 9.4 µM; shares compounds with TCR CD3 inh
DDE Tn6 FP ctr: counter-screen for inhibitors of Tn6 peptide binding to fibrin DD(E); inhibition, % at 8.3 µM; TRITC-Tn6 fluorescence polarization displacement; 0% = median of compound wells, not DMSO; actives 2% (n = 680); shares compounds with Tn6 DDE FP;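 active means inhibition above the mean of test compounds lying between the control limits plus 3 SD of those, cut at about 14% in these data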
DDE Tn6 confirm: DD(E)-Tn6 binding inhibition, FP confirmation. inhibition, % at 8.3 µM. actives 10% (n = 680). shares compounds with Tn6 DDE FP. FP displacement of TRITC-Tn6 peptide from DD(E); 0% = per-plate median of test wells;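 active means inhibition above the mean of compounds lying within the control limits plus 3 SD, cut at about 16% in these data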
mABHD4 conf: ABHD4 (mouse) inhibition, FP confirmation. shares compounds with ABHD4 inh. purified mABHD4, FP-Rh probe fluorescence polarization. inhibition, % at 8.92 µM. actives 55% (n = 1,800);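 active means mean inhibition across replicates above the hit cutoff set in the primary screen, cut at about 30% in these data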
Large screens that a line does not name were inactive (follow-up assays come after a bar, where shown). The list is not random: actives were taken first. Their share in the collection is about 1.8%. Unless noted, no stated cut-off is given here; in the data, active means inhibition above about 19%; inactive means the rest.

N#C/C(=C\c1ccc(O)c(O)c1)C(=O)N1CCc2ccccc21	HTRA1 inhibitor 71, ABHD4 inh 55 | HTRA1 conf 86 | mABHD4 conf inactive
CCc1ccc(S(=O)(=O)/N=C2\C=C(Nc3cccc(C(=O)O)c3)C(=O)c3ccccc32)cc1	HTRA1 inhibitor 70, ABHD4 inh 65 | HTRA1 conf 66 | mABHD4 conf 84
CCOc1ccc2noc3c2c1C(=O)c1ccccc1-3	Tn6 DDE FP 41, SIAE inh 17, HTRA1 inhibitor 49, ABHD4 inh 58 | HTRA1 conf inactive | DDE Tn6 FP ctr 53 | DDE Tn6 confirm inactive | mABHD4 conf inactive
COc1ccc(C2OC34CCCCC3C(C#N)(C#N)C2(C#N)C(=N)O4)cc1 (stereo not drawn)	TCR CD3 inh 27, HTRA1 inhibitor 36, ABHD4 inh 34 | HTRA1 conf 43 | BSA probe FL 65 | TCR-CD3 conf 44 | mABHD4 conf 52
COc1ccc(-c2ccc3c(n2)CCCN3S(=O)(=O)c2ccc(C(F)(F)F)cc2)cc1	none (no result: HTRA1 inhibitor)
CC(=O)Nc1ccc(N/C=C/C(=O)c2ccco2)cc1	none
COCCn1c(=NC(=O)CCS(=O)(=O)c2ccccc2)sc2cc(F)ccc21	none
CNCc1ccccc1Sc1ccc(O)c(O)c1	HTRA1 inhibitor 62, ABHD4 inh 35 | HTRA1 conf 57 | mABHD4 conf 50
Cc1ccc(C(=O)N2CCN(c3ccc(NC(=O)c4cccnc4)cc3)CC2)cc1	none
Cc1cccc(N=NC(=S)NNc2cccc(C)c2)c1	HTRA1 inhibitor 36, ABHD4 inh 32 | HTRA1 conf 45 | mABHD4 conf 58
Cc1ccc(C(=O)OCC(=O)NC2CCCc3ccccc32)o1 (stereo not drawn)	none
CCc1ccc(CN(C)C(=O)C2=CC=CN3CCS(=O)(=O)N=C23)cc1	none
Cc1ccccc1S(=O)(=O)Cc1ccc(C(=O)NC2CCCCC2)o1	none
N#C/C(N=Nc1ccccc1O)=N\Nc1ccccc1O	HTRA1 inhibitor 68, ABHD4 inh 67 | HTRA1 conf 71 | mABHD4 conf 110
C/C=C/C(=O)N1CCc2cc(S(=O)(=O)N(C)Cc3ccco3)ccc21	none (no result: TCR CD3 inh, HTRA1 inhibitor)
O=C1c2ccccc2-c2onc3c(N4CCN(CCO)CC4)cc(N4CCN(C(=O)c5ccco5)CC4)c1c23	HTRA1 inhibitor 67, ABHD4 inh 35 | HTRA1 conf 72 | mABHD4 conf 43
CNc1ccc(Br)cc(C(=O)/C=C/c2ccc(Cl)cc2Cl)c1=O	HTRA1 inhibitor 64, ABHD4 inh 33 | HTRA1 conf 48 | mABHD4 conf 57
Cc1ccsc1/C=N/NC(=O)CC(=O)NCC(C)C	none
CC(=O)C1C(=O)c2c(cccc2[N+](=O)[O-])C1=Nc1ccc(S(N)(=O)=O)cc1 (stereo not drawn)	HTRA1 inhibitor 39, ABHD4 inh 38 | HTRA1 conf inactive | mABHD4 conf 34
CCOC(=O)c1c(N)sc(=S)c2c1CCC2	HTRA1 inhibitor 38, ABHD4 inh 42 | HTRA1 conf inactive | mABHD4 conf inactive
O=C(O)c1ccc(NC2=C/C(=N/S(=O)(=O)c3cccs3)c3ccccc3C2=O)cc1	HTRA1 inhibitor 42, ABHD4 inh 37 | HTRA1 conf 46 | mABHD4 conf 78
COc1ccc(-c2ccc3c(c2)S(=O)(=O)c2cccc(C(=O)NCc4cc(C)oc4C(F)(F)F)c2C3=O)cc1OC	none (no result: DDE Tn7 FP inh, Tn6 DDE FP, SIAE inh, TCR CD3 inh, ABHD4 inh)
COc1ccccc1N1C(=O)CC(Nc2ccc(N3CCOCC3)cc2)C1=O (stereo not drawn)	HTRA1 inhibitor 44, ABHD4 inh 46 | HTRA1 conf inactive | mABHD4 conf inactive
CCN(CC)CCNC(=O)c1ccc(NC(=O)Cc2cccc3ccccc23)cc1	none
Cc1ccc(Nc2nc(=O)c3cccnc3s2)c(Br)c1	none
O=C1C=C(c2c(O)ccc3ccccc23)c2ccccc2C1=O	HTRA1 inhibitor 46, ABHD4 inh 52 | HTRA1 conf 48 | mABHD4 conf 55
Nc1cccc2c(O)cccc12	HTRA1 inhibitor 40, ABHD4 inh 42 | HTRA1 conf inactive | mABHD4 conf 51
COc1ccc(S(=O)(=O)Nc2nnc(CC(C)C)s2)cc1	none
COc1ccccc1CNc1nc(NCc2ccc3occc3c2)c2sccc2n1	none (no result: HTRA1 inhibitor)
CC(C)CNC(=O)COC(=O)c1c2c(nc3ccccc13)/C(=C\c1cccs1)CC2	none
CCN1CCN(C(=O)/C=C/c2ccc(C(C)C)cc2)CC1	none
Oc1cccc(/C=N/NC(=S)Nc2cccnc2)c1O	HTRA1 inhibitor 42, ABHD4 inh 31 | HTRA1 conf inactive | mABHD4 conf inactive
C=C(C)C1CC=C(C)/C(=N/NC(=O)c2ccc(NC(=O)CC)cc2)C1 (stereo not drawn)	none
O=C(c1ccccc1)c1ccc(O)c(O)c1O	HTRA1 inhibitor 68, ABHD4 inh 39 | HTRA1 conf 79 | mABHD4 conf inactive
COc1cccc(/C=N/NC(=O)c2c(C)nc3ccc(Cl)cn23)c1O	HTRA1 inhibitor 62, ABHD4 inh 35 | HTRA1 conf 65 | mABHD4 conf 55
CC1=CC(C)(C)Nc2ccc(Cc3ccc4c(c3)C(C)=CC(C)(C)N4)cc21	HTRA1 inhibitor 51, ABHD4 inh 31 | HTRA1 conf 37 | mABHD4 conf 33
O=C(COC(=O)CNS(=O)(=O)c1ccccc1)Nc1ncc(Cl)cc1Cl	none
